According to ChEMBL document CHEMBL1150201, “Verbascoside isolated from Lantana camara, an inhibitor of protein kinase C” (J Nat Prod, 1991):
pIC50: −log10 of the molar value. Active and inactive are the calls of the source. No cut-off for these calls is given here.

How the values were obtained:
L1210 [1] = assay: Antiproliferative activity against mouse L1210 cells after 48 hrs by coulter counting analysis; assay type: functional, cell-based; conditions: L1210, 48 h
In short: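 L1210 cells seeded at 10^4 per well in DMEM with 10% fetal calf serum, 4 mM glutamine and penicillin/streptomycin, with compound added from DMSO. Grown 2 days at 37° in 5% CO₂, then counted in a Coulter counter. Cultures were logarithmically growing at plating; n = 6. IC₅₀ taken from linear regression lines.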

L1210 [2] = assay: Cytotoxicity against mouse L1210 cells at 25 uM by MTT assay; assay type: functional, cell-based
In short: (§1)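 MTT colorimetric assay after Mosmann, measuring reduction of the tetrazolium to blue formazan by viable cells, read photometrically. Treated cells were compared with the same number of untreated cells.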

[3] = biological target: T1, Protein kinase C (PKC) (Rattus norvegicus) (UniProt P05696+P68403+P09216+P63319+P09215+Q64617+Q9WTQ0+P09217); assay: (§2) Inhibition of rat brain PKC by mixed micellar assay
In short: (§3)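 PKC purified from rat brain, 0.5 µg per tube. Medium was 20 mM Tris/HCl pH 7.5, 10 mM MgCl₂, 200 µg/ml histone IIIS, micelles of 700 µM phosphatidylserine and 180 µM 1,2-dioleine in 0.3% Triton X-100, 0.2 mM CaCl₂, 100 µM ATP with [γ-³²P]-ATP and compound in DMSO. After 3 min at 30°, TCA-precipitated material was filtered and counted. Activity without micelles/CaCl₂ subtracted; 6 replicates.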

Protein kinase C (PKC) [4] = assay: as §2; in short: as §3
Protein kinase C (PKC) [5] = assay: Displacement of [gamma32P]ATP from rat brain PKC by competitive Lineweaver-Burke plot analysis
In short: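 Rat brain PKC (0.5 µg) in the mixed-micelle assay with histone fixed at 200 µg/ml and ATP varied. Inhibitor levels were 0, 5, 10 and 15 µM. Data were analysed as double-reciprocal plots. Apparent Ki came from line intersections by unweighted least-squares fit.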

Protein kinase C (PKC) [6] = assay: Inhibition of rat brain PKC using histone type 3-S as substrate by noncompetitive Lineweaver-Burke plot analysis
[7] = biological target: T1, Protein kinase C (PKC) (Rattus norvegicus); assay: Displacement of [3H]PDBu from rat brain PKC at 1 mM by scintillation counting
In short: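 PKC incubated 1 h at 30° in 250 µl of 50 mM Tris/HCl pH 7.4 with 1 mM CaCl₂, 39.2 nM [³H]-PDBu and 50 µg/ml PKC, plus compound. Nonspecific binding defined with 100-fold excess unlabelled PDBu. Diluted with ice-cold buffer, filtered on glass fiber, washed 3 times, bound radioactivity by scintillation counting.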

Protein kinase C (PKC) [8] = assay: Inhibition of rat brain PKC catalytic domain by mixed micellar assay
In short: (§4)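 Catalytic fragment made by incubating PKC for 10 min at 30° with 1 µg/ml trypsin, giving calcium- and lipid-independent activity. It was then assayed in the mixed-micelle histone phosphorylation assay, varying ATP or histone.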

[9] = biological target: T1, Protein kinase C (PKC) (Rattus norvegicus); assay: Displacement of [gamma32P]ATP from rat brain PKC catalytic domain by competitive Lineweaver-Burke plot analysis; in short: as §4
[10] = biological target: T1, Protein kinase C (PKC) (Rattus norvegicus); assay: Inhibition of rat brain PKC catalytic domain using histone type 3-S as substrate by noncompetitive Lineweaver-Burke plot analysis; in short: as §4
LSTRA = assay: Inhibition of protein tyrosine kinase in mouse LSTRA cells assessed as formation of [32P]phosphotyrosine at 100 uM by gel electrophoresis; assay type: cell-based
[11] = Inhibition of PKA at 100 uM
L1210 [12] = assay: Cytotoxicity against mouse L1210 cells at 10 uM by MTT assay; assay type: functional, cell-based; in short: as §1

| SMILES | pIC50 (L1210 [1]) | Activity (L1210 [2]) | Activity [3] | IC50 (Protein kinase C (PKC) [4]) | Ki (Protein kinase C (PKC) [5]) | Ki (Protein kinase C (PKC) [6]) | inhibition [7] | IC50 (Protein kinase C (PKC) [8]) | Activity [9] | Activity [10] | inhibition (LSTRA) | inhibition [11] | Activity (L1210 [12]) |
| --- | --- | --- | --- | --- | --- | --- | --- | --- | --- | --- | --- | --- | --- |
| C[C@H]1CNCCN1S(=O)(=O)c1cccc2cnccc12 | 4.63 | inactive | – | – | – | – | – | – | – | – | – | – | – |
| C[C@@H]1O[C@@H](O[C@@H]2[C@@H](O)[C@H](OCCc3ccc(O)c(O)c3)O[C@H](CO)[C@H]2OC(=O)/C=C/c2ccc(O)c(O)c2)[C@H](O)[C@H](O)[C@H]1O [ACETOSIDE] | 4.89 | – | Dose-dependent effect | 25 µM | 22 µM | 28 µM | 9% | 21 µM | Active | Active | < 10% | < 10% | inactive |
